Measured values reported in article PMC7191562 (ACS Omega, 2020).
Values after ≈ are worked out from the molar mass of the structure shown.

System: E. faecalis (MDR 14U0445)
Assay: MIC antibacterial assay
Format: cell-based
Conditions: Enterococcus faecalis, 16 h
In short: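 Clinical isolates grown from single colonies in LB at 37 °C to log phase, then set to 2 × 10⁵ CFU/mL in LB using 1 OD600 = 1 × 10⁹ CFU/mL. Peptide stock was 2 mg/mL in water. A 192 μg/mL peptide solution was twofold serially diluted in LB, then bacteria were added. Plates ran 16 h at 37 °C with A600 read-out, each peptide in triplicate.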

SMILES: CC1(C)S[C@@H]2[C@H](NC(=O)[C@H](N)c3ccccc3)C(=O)N2[C@H]1C(=O)O [Amp, Ampicillin]
- MIC: 2 µg/mL (≈ 5.72 µM)
